Measured values: ChEMBL document CHEMBL3259614, “Design, synthesis, and structure-activity relationship studies of novel fused heterocycles-linked triazoles with good activity and water solubility” (J Med Chem, 2014)
Values after ≈ are worked out from the molar mass of the structure shown.

Tests used:
Type in all cases: functional
Candida albicans [1] = assay: Antimicrobial activity against Candida albicans SC5314 after 24 hrs by serial dilution method; conditions: SC5314, 24 h
How it was run: (§1)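 Broth serial dilution MIC in 96-well plates following NCCLS/CLSI methods. Compounds were dissolved in DMSO and serially diluted in growth medium, with incubation at 35 °C. […] C. parapsilosis 22019 served as the quality-control strain in each assay.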

Candida albicans [2] = assay: Antimicrobial activity against Candida albicans Y0109 after 24 hrs by serial dilution method; conditions: Y0109, 24 h; how it was run: as §1
Candida parapsilosis = assay: Antimicrobial activity against Candida parapsilosis 22019 after 24 hrs by serial dilution method; conditions: Lodderomyces parapsilosis, 22019, 24 h; how it was run: as §1
Cryptococcus neoformans = assay: Antimicrobial activity against Cryptococcus neoformans 32609 after 72 hrs by serial dilution method; conditions: Cryptococcus neoformans, 32609, 72 h; how it was run: as §1
Nakaseomyces glabratus = assay: Antimicrobial activity against Candida glabrata 537 after 24 hrs by serial dilution method; conditions: Nakaseomyces glabratus, 537, 24 h; how it was run: as §1
Aspergillus fumigatus = assay: Antimicrobial activity against Aspergillus fumigatus 7544 after 48 hrs by serial dilution method; conditions: Aspergillus fumigatus, 7544, 48 h; how it was run: as §1

Row | SMILES | MIC (Candida albicans [1]) [µg/mL] | MIC (Candida albicans [2]) [µg/mL] | MIC (Candida parapsilosis) [µg/mL] | MIC (Cryptococcus neoformans) [µg/mL] | MIC (Nakaseomyces glabratus) [µg/mL] | MIC (Aspergillus fumigatus) [µg/mL]
1 | C[C@@H](N1CCc2nc(-c3cccc(Cl)c3)sc2C1)[C@](O)(Cn1cncn1)c1ccc(F)cc1F | 4 (≈ 7.97 µM) | 4 (≈ 7.97 µM) | 2 (≈ 3.98 µM) | 2 (≈ 3.98 µM) | 4 (≈ 7.97 µM) | 32 (≈ 63.7 µM)
2 | C[C@@H](N1CCc2nc(-c3cccc(F)c3)sc2C1)[C@](O)(Cn1cncn1)c1ccc(F)cc1F | 2 (≈ 4.12 µM) | 2 (≈ 4.12 µM) | 2 (≈ 4.12 µM) | 2 (≈ 4.12 µM) | 8 (≈ 16.5 µM) | 32 (≈ 65.9 µM)
3 | Cc1cccc(-c2nc3c(s2)CN([C@H](C)[C@](O)(Cn2cncn2)c2ccc(F)cc2F)CC3)c1 | 2 (≈ 4.15 µM) | 2 (≈ 4.15 µM) | 1 (≈ 2.08 µM) | 4 (≈ 8.31 µM) | 4 (≈ 8.31 µM) | 32 (≈ 66.4 µM)
4 | C[C@@H](N1CCc2nc(-c3cccc(Br)c3)sc2C1)[C@](O)(Cn1cncn1)c1ccc(F)cc1F | 2 (≈ 3.66 µM) | 2 (≈ 3.66 µM) | 2 (≈ 3.66 µM) | 4 (≈ 7.32 µM) | 8 (≈ 14.6 µM) | 32 (≈ 58.6 µM)
5 | COc1cccc(-c2nc3c(s2)CN([C@H](C)[C@](O)(Cn2cncn2)c2ccc(F)cc2F)CC3)c1 | 1 (≈ 2.01 µM) | 1 (≈ 2.01 µM) | 1 (≈ 2.01 µM) | 2 (≈ 4.02 µM) | 1 (≈ 2.01 µM) | 16 (≈ 32.2 µM)
6 | C[C@@H](N1CCc2nc(-c3ccc(C#N)cc3)sc2C1)[C@](O)(Cn1cncn1)c1ccc(F)cc1F | 0.0625 (≈ 0.127 µM) | 0.125 (≈ 0.254 µM) | 0.125 (≈ 0.254 µM) | 0.125 (≈ 0.254 µM) | 0.5 (≈ 1.02 µM) | 16 (≈ 32.5 µM)
7 | C[C@@H](N1CCc2nc(-c3cccc(C#N)c3)sc2C1)[C@](O)(Cn1cncn1)c1ccc(F)cc1F | 0.125 (≈ 0.254 µM) | 0.125 (≈ 0.254 µM) | 2 (≈ 4.06 µM) | 1 (≈ 2.03 µM) | 2 (≈ 4.06 µM) | 16 (≈ 32.5 µM)
8 | C[C@@H](N1CCc2nc(-c3cccs3)sc2C1)[C@](O)(Cn1cncn1)c1ccc(F)cc1F | 0.25 (≈ 0.528 µM) | 0.25 (≈ 0.528 µM) | 1 (≈ 2.11 µM) | 0.5 (≈ 1.06 µM) | 0.5 (≈ 1.06 µM) | 8 (≈ 16.9 µM)
9 | C[C@@H](N1CCc2nc(-c3ccco3)sc2C1)[C@](O)(Cn1cncn1)c1ccc(F)cc1F | 0.25 (≈ 0.546 µM) | 1 (≈ 2.19 µM) | 1 (≈ 2.19 µM) | 0.5 (≈ 1.09 µM) | 0.5 (≈ 1.09 µM) | 8 (≈ 17.5 µM)
10 | C[C@@H](N1CCc2nc(-c3ccncc3)sc2C1)[C@](O)(Cn1cncn1)c1ccc(F)cc1F | 0.0312 (≈ 0.0667 µM) | 0.0312 (≈ 0.0667 µM) | 0.125 (≈ 0.267 µM) | 0.125 (≈ 0.267 µM) | 0.125 (≈ 0.267 µM) | 4 (≈ 8.54 µM)
11 | C[C@@H](N1CCc2nc(-c3cncc(F)c3)sc2C1)[C@](O)(Cn1cncn1)c1ccc(F)cc1F | 0.125 (≈ 0.257 µM) | 0.125 (≈ 0.257 µM) | 0.25 (≈ 0.514 µM) | 0.125 (≈ 0.257 µM) | 0.125 (≈ 0.257 µM) | 8 (≈ 16.4 µM)
12 | C[C@@H](N1CCc2nc(-c3cncc(C#N)c3)sc2C1)[C@](O)(Cn1cncn1)c1ccc(F)cc1F | 0.125 (≈ 0.253 µM) | 0.25 (≈ 0.507 µM) | 0.25 (≈ 0.507 µM) | 0.25 (≈ 0.507 µM) | 0.5 (≈ 1.01 µM) | 8 (≈ 16.2 µM)
13 | C[C@@H](N1CCc2nc(-c3ccc(C#N)nc3)sc2C1)[C@](O)(Cn1cncn1)c1ccc(F)cc1F | 0.0625 (≈ 0.127 µM) | 0.0625 (≈ 0.127 µM) | 0.25 (≈ 0.507 µM) | 0.25 (≈ 0.507 µM) | 0.5 (≈ 1.01 µM) | 8 (≈ 16.2 µM)
14 | C[C@@H](N1CCc2nc(-c3ccc(F)nc3)sc2C1)[C@](O)(Cn1cncn1)c1ccc(F)cc1F | 0.0625 (≈ 0.128 µM) | 0.125 (≈ 0.257 µM) | 0.25 (≈ 0.514 µM) | 0.125 (≈ 0.257 µM) | 0.125 (≈ 0.257 µM) | 8 (≈ 16.4 µM)
15 | COc1ccc(-c2nc3c(s2)CN([C@H](C)[C@](O)(Cn2cncn2)c2ccc(F)cc2F)CC3)cn1 | 0.25 (≈ 0.501 µM) | 0.25 (≈ 0.501 µM) | 0.5 (≈ 1 µM) | 0.25 (≈ 0.501 µM) | 0.5 (≈ 1 µM) | 16 (≈ 32.1 µM)
16 | Cc1ncc(-c2nc3c(s2)CN([C@H](C)[C@](O)(Cn2cncn2)c2ccc(F)cc2F)CC3)cn1 | 0.0625 (≈ 0.129 µM) | 0.0625 (≈ 0.129 µM) | 0.25 (≈ 0.517 µM) | 0.25 (≈ 0.517 µM) | 0.25 (≈ 0.517 µM) | 16 (≈ 33.1 µM)
17 | COc1ncc(-c2nc3c(s2)CN([C@H](C)[C@](O)(Cn2cncn2)c2ccc(F)cc2F)CC3)cn1 | 0.0625 (≈ 0.125 µM) | 0.125 (≈ 0.25 µM) | 0.25 (≈ 0.5 µM) | 0.5 (≈ 1 µM) | 0.25 (≈ 0.5 µM) | 8 (≈ 16 µM)
18 | C[C@@H](N1CCc2sc(Br)cc2C1)[C@](O)(Cn1cncn1)c1ccc(F)cc1F | 2 (≈ 4.26 µM) | 4 (≈ 8.52 µM) | 8 (≈ 17 µM) | 2 (≈ 4.26 µM) | 4 (≈ 8.52 µM) | 64 (≈ 136 µM)
19 | C[C@@H](N1CCc2sc(-c3ccccc3)cc2C1)[C@](O)(Cn1cncn1)c1ccc(F)cc1F | 1 (≈ 2.14 µM) | 8 (≈ 17.1 µM) | 8 (≈ 17.1 µM) | 2 (≈ 4.29 µM) | 4 (≈ 8.57 µM) | 32 (≈ 68.6 µM)
20 | C[C@@H](N1CCc2sc(-c3ccc(F)cc3)cc2C1)[C@](O)(Cn1cncn1)c1ccc(F)cc1F | 2 (≈ 4.13 µM) | 2 (≈ 4.13 µM) | 8 (≈ 16.5 µM) | 2 (≈ 4.13 µM) | 4 (≈ 8.26 µM) | 64 (≈ 132 µM)
